Converted amounts (≈) assume the structure as drawn. The source made the active and inactive calls.
Tests used:
Escherichia coli [1] = assay: Antibacterial activity against Escherichia coli KAM32 harboring plasmid pUC18 by CLSI broth microdilution method; assay type: functional
Escherichia coli [2] = assay: Antibacterial activity against Escherichia coli KAM32 harboring plasmid pUC18 by CLSI broth microdilution method in presence of 25 ug/ml efflux pump inhibitor CCCP; assay type: functional
Escherichia coli [3] = assay: Antibacterial activity against Escherichia coli KAM32 harboring recombinant plasmid pVBS1 encoding Acinetobacter baumannii abeS gene by CLSI broth microdilution method; assay type: functional
Escherichia coli [4] = assay: Antibacterial activity against Escherichia coli KAM32 harboring recombinant plasmid pVBS1 encoding Acinetobacter baumannii abeS gene by CLSI broth microdilution method in presence of 25 ug/ml efflux pump inhibitor CCCP; assay type: functional
Acinetobacter baumannii [5] = assay: Antibacterial activity against Acinetobacter baumannii AC0037 by CLSI broth microdilution method; assay type: functional
Acinetobacter baumannii [6] = assay: Antibacterial activity against abeS-deficient Acinetobacter baumannii AC0037 by CLSI broth microdilution method; assay type: functional
Acinetobacter baumannii [7] = assay: Ratio of MIC for Acinetobacter baumannii AC0037 to MIC for abeS-deficient Acinetobacter baumannii AC0037; assay type: functional
Outline: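 MICs were determined by broth dilution and interpreted per CLSI criteria for the parental A. baumannii AC0037 and its abeS null mutant. The mutant was made by electroporating a plasmid carrying abeS disrupted by a kanamycin-resistance cassette, for double homologous recombination, and selected on 50 μg/ml kanamycin plus 80 μg/ml ticarcillin. The ratio is the parental MIC over the mutant MIC.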

Acinetobacter baumannii [8] = assay: Antibacterial activity against abeS sigma abeS-deficient Acinetobacter baumannii AC0037 by CLSI broth microdilution method; assay type: functional
Escherichia coli [9] = assay: Ratio of MIC for Escherichia coli KAM32 harboring recombinant plasmid pVBS1 encoding Acinetobacter baumannii abeS gene to MIC for Escherichia coli KAM32 harboring plasmid pUC18
[10] = target: T1, QacEdelta1 SMR family efflux pump (Acinetobacter baumannii) (UniProt Q2FD83); assay: Inhibition of Acinetobacter baumannii abeS expressed in Escherichia coli KAM32 assessed as decrease in increase in bromide accumulation
T1 sequence (whole entry): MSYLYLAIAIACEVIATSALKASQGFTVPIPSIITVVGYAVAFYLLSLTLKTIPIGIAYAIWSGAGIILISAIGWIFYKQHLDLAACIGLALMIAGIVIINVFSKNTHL
Outline: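 EtBr accumulation in E. coli KAM32 (lacks AcrAB, YdhE) carrying pUC18 or pVBS1 (abeS). CCCP, a proton motive force uncoupler, added to 25 μg/ml final after 20 min with substrate. Cells lysed; supernatant fluorescence read at excitation 530 nm, emission 600 nm. Relative fluorescence taken as accumulated EtBr. Mean plus SD of three independent experiments.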

| SMILES | MIC (Escherichia coli [1]) [µg/mL] | MIC (Escherichia coli [2]) [µg/mL] | MIC (Escherichia coli [3]) [µg/mL] | MIC (Escherichia coli [4]) [µg/mL] | MIC (Acinetobacter baumannii [5]) [µg/mL] | MIC (Acinetobacter baumannii [6]) [µg/mL] | Ratio (Acinetobacter baumannii [7]) | MIC (Acinetobacter baumannii [8]) [µg/mL] | Ratio (Escherichia coli [9]) | Activity (Acinetobacter baumannii [6]) | inhibition [10] |
| --- | --- | --- | --- | --- | --- | --- | --- | --- | --- | --- | --- |
| [Cl-].c1ccc([P+](c2ccccc2)(c2ccccc2)c2ccccc2)cc1 [TETRAPHENYLPHOSPHONIUM CHLORIDE] | 8 | 0.25 | 16 | 0.25 | 1500 | 300 | 5 | > 500 | 2 |  |  |
| CC[C@H]1OC(=O)[C@H](C)[C@@H](O[C@H]2C[C@@](C)(OC)[C@@H](O)[C@H](C)O2)[C@H](C)[C@@H](O[C@@H]2O[C@H](C)C[C@H](N(C)C)[C@H]2O)[C@](C)(O)C[C@@H](C)C(=O)[C@H](C)[C@@H](O)[C@]1(C)O [ERYTHROMYCIN] | 4 (≈ 5.45 µM) | < 0.05 | 24 | 0.25 | 64 (≈ 87.2 µM) | 8 (≈ 10.9 µM) | 8 | 32 (≈ 43.6 µM) | 6 |  |  |
| C[C@H](CCC(=O)O)[C@H]1CC[C@H]2[C@@H]3CC[C@@H]4C[C@H](O)CC[C@]4(C)[C@H]3C[C@H](O)[C@]12C [DEOXYCHOLIC ACID] | 125 (≈ 318 µM) | < 0.25 | 3120 | 5 | > 2050 | 128 (≈ 326 µM) | >16 | 512 (≈ 1300 µM) | 25 |  |  |
| CO[C@@H]1[C@@H](OC(N)=O)[C@@H](O)[C@H](Oc2ccc3c(O)c(NC(=O)c4ccc(O)c(CC=C(C)C)c4)c(=O)oc3c2C)OC1(C)C [NOVOBIOCIN] | 4 (≈ 6.53 µM) | < 0.5 | 20 | < 0.5 | 120 (≈ 196 µM) | 40 (≈ 65.3 µM) | 3 | 84 (≈ 137 µM) | 5 |  |  |
| C[C@@H](O)[C@H]1C(=O)N2C(C(=O)O)=C(SCCNC=N)C[C@H]12 |  |  |  |  |  |  |  |  |  | inactive |  |
| N=C(N)c1ccc(-c2cc3ccc(C(=N)N)cc3[nH]2)cc1 [DAPI] | 0.5 (≈ 1.8 µM) |  | 2 |  | 2 (≈ 7.21 µM) | 0.5 (≈ 1.8 µM) | 4 | 2 (≈ 7.21 µM) | 4 |  |  |
| COC(=O)c1ccccc1-c1c2ccc(=N)cc-2oc2cc(N)ccc12.Cl [RHODAMINE123] | 8 |  | 32 |  | 128 | 64 | 2 | 128 | 4 |  |  |
| C[n+]1ccc(-c2cc[n+](C)cc2)cc1.[Cl-].[Cl-] [PARAQUAT DICHLORIDE] | 64 | < 2.5 | 128 | < 2.5 | 800 | 400 | 2 | 800 | 2 |  |  |
| CN(C)[C@@H]1C(O)=C(C(N)=O)C(=O)[C@@]2(O)C(O)=C3C(=O)c4c(O)cccc4[C@@](C)(O)[C@H]3C[C@@H]12 [TETRACYCLINE] | 0.5 (≈ 1.13 µM) |  | 1 |  | 64 (≈ 144 µM) | 64 (≈ 144 µM) | 1 | 64 (≈ 144 µM) | 2 |  |  |
| C[C@@H](O)[C@H]1C(=O)N2C(C(=O)O)=C(S[C@@H]3CN[C@H](C(=O)N(C)C)C3)[C@H](C)[C@H]12 |  |  |  |  |  |  |  |  |  | inactive |  |
| CCCCCCCCCCCCOS(=O)(=O)[O-].[Na+] [SODIUM LAURYL SULFATE] | 50 | < 5 | 800 | < 5 | > 256 | 16 | >16 | 128 | 16 |  |  |
| N=C(NCCCCCCNC(=N)NC(=N)Nc1ccc(Cl)cc1)NC(=N)Nc1ccc(Cl)cc1 [CHLORHEXIDINE] | 2 (≈ 3.96 µM) |  | 4 |  | 32 (≈ 63.3 µM) | 16 (≈ 31.7 µM) | 2 | 32 (≈ 63.3 µM) | 2 |  |  |
| CC(C)(O/N=C(\C(=O)N[C@@H]1C(=O)N2C(C(=O)[O-])=C(C[n+]3ccccc3)CS[C@H]12)c1csc(N)n1)C(=O)O |  |  |  |  |  |  |  |  |  | inactive |  |
| O=C(N[C@H](CO)[C@H](O)c1ccc([N+](=O)[O-])cc1)C(Cl)Cl [CHLORAMPHENICOL] | 0.2 (≈ 0.619 µM) |  | 0.2 |  | 256 (≈ 792 µM) | 64 (≈ 198 µM) | 4 | 128 (≈ 396 µM) | 1 |  |  |
| NCC[C@H](O)C(=O)N[C@@H]1C[C@H](N)[C@@H](O[C@H]2O[C@H](CN)[C@@H](O)[C@H](O)[C@H]2O)[C@H](O)[C@H]1O[C@H]1O[C@H](CO)[C@@H](O)[C@H](N)[C@H]1O [AMIKACIN] | 1 (≈ 1.71 µM) | 0.15 | 2 | 0.15 | 256 (≈ 437 µM) | 256 (≈ 437 µM) | 1 | 256 (≈ 437 µM) | 2 |  |  |
| CCn1cc(C(=O)O)c(=O)c2ccc(C)nc21 [NALIDIXIC ACID] | 1 (≈ 4.31 µM) |  | 1 |  | 256 (≈ 1100 µM) | 128 (≈ 551 µM) | 2 | 256 (≈ 1100 µM) | 1 |  |  |
| COc1cc(Cc2cnc(N)nc2N)cc(OC)c1OC [TRIMETHOPRIM] | 0.125 (≈ 0.431 µM) |  | 0.2 |  | 64 (≈ 220 µM) | 64 (≈ 220 µM) | 1 | 64 (≈ 220 µM) | 2 |  |  |
| CCBr [BROMOETHANE] | 2 (≈ 18.4 µM) |  | 8 |  | 1020 (≈ 9400 µM) | 128 (≈ 1170 µM) | 8 | > 512 | 4 |  |  |
| CCn1cc(C(=O)O)c(=O)c2cc(F)c(N3CCNCC3)cc21 [NORFLOXACIN] | 0.06 (≈ 0.188 µM) | 0.001 | 0.12 | 0.001 | 512 (≈ 1600 µM) | 256 (≈ 802 µM) | 2 | > 128 | 2 |  |  |
| CN(C)c1ccc2cc3ccc(N(C)C)cc3nc2c1 [ACRIDINE ORANGE] | 16 (≈ 60.3 µM) |  | 80 |  | 200 (≈ 754 µM) | 50 (≈ 188 µM) | 4 | 125 (≈ 471 µM) | 5 |  |  |
| N#CC(C#N)=NNc1cccc(Cl)c1 |  |  |  |  |  |  |  |  |  |  | Active |
| CO[C@H]1/C=C/O[C@@]2(C)Oc3c(C)c(O)c4c(O)c(c(/C=N/N5CCN(C)CC5)c(O)c4c3C2=O)NC(=O)/C(C)=C\C=C\[C@H](C)[C@H](O)[C@@H](C)[C@@H](O)[C@@H](C)[C@H](OC(C)=O)[C@@H]1C [RIFAMPIN] |  |  |  |  | 2 (≈ 2.43 µM) | 2 (≈ 2.43 µM) |  | 2 (≈ 2.43 µM) |  |  |  |
